In ChEMBL document CHEMBL1800041, “Bioactive terpenes from Spongia officinalis” (J Nat Prod, 2011) one finds Activity data, which are given here for seven compounds.

Format in all cases: functional, organism-based
One assay has as its system Escherichia coli. Nature of the assay: Antibacterial activity against Escherichia coli by broth macrodilution method. The essentials:
(§1)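 Broth macrodilution as in the antifungal test (NCCLS M27-P guideline). The medium was changed to Luria-Bertani (10 g/L Bactotryptone, 5 g/L Bactoyeast, 10 g/L NaCl, pH 7.5), and incubation was at 37 °C for 24 h.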

The subject of assay [1] is Staphylococcus aureus. Put plainly: Antibacterial activity against Staphylococcus aureus by broth macrodilution method. The essentials: as §1
The test system of the next assay is Candida albicans. Nature of the assay: Antifungal activity against Candida albicans by broth macrodilution method. The essentials: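 Broth macrodilution following NCCLS document M27-P guidelines for antifungal susceptibility testing of yeast.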
In assay [2] the test system is Staphylococcus aureus. Put plainly: Antibacterial activity against Staphylococcus aureus at 100 ug/mL by broth macrodilution method.

Structures are written as SMILES. The source made the active and inactive calls. The calls are words filed in the database; no cut-off is given here.

Turning to `C/C(=C\CCc1ccoc1)C[C@H](O)C[C@@H](C)CCCc1ccoc1`, the result in the assay with Escherichia coli, in the assay on Staphylococcus aureus [1] and in the assay with Candida albicans was inactive.

For the compound `COC(=O)/C(C)=C/CC/C(=C/CC/C(C)=C/CC/C(C)=C/CCc1ccoc1)C(=O)O`, the outcome in the assay with Escherichia coli and in the assay with Candida albicans was inactive. In addition, the result with Staphylococcus aureus [2] was Active.

As for `C/C(=C\CCc1ccoc1)CC/C=C(\C)CCCc1ccoc1`, the result with Escherichia coli, with Staphylococcus aureus [1] and in the assay with Candida albicans was inactive.

Turning to `C[C@H](CCCc1ccoc1)CC(=O)C[C@@H](C)CCCc1ccoc1`, the outcome with Escherichia coli, in the assay with Staphylococcus aureus [1] and with Candida albicans was inactive.

On to `COC(=O)/C(=C\CC/C(C)=C/CC/C(C)=C/CCc1ccoc1)CC/C=C(\C)C(=O)O`, for which the result in the assay on Escherichia coli, with Staphylococcus aureus [1] and with Candida albicans was inactive.

As to `C/C(=C\CCc1ccoc1)CC/C=C(\C)CCCC1=CC(=O)OC1`, the result in the assay on Escherichia coli, in the assay on Staphylococcus aureus [1] and with Candida albicans was inactive.

In the case of `C/C(=C\CCc1ccoc1)CC(=O)C[C@@H](C)CCCc1ccoc1`, the result in the assay on Escherichia coli, in the assay on Staphylococcus aureus [1] and in the assay on Candida albicans was inactive.
